Results published in ChEMBL document CHEMBL3808357, “Discovery of N-(3-((1-Isonicotinoylpiperidin-4-yl)oxy)-4-methylphenyl)-3-(trifluoromethyl)benzamide (CHMFL-KIT-110) as a Selective, Potent, and Orally Available Type II c-KIT Kinase Inhibitor for Gastrointestinal Stromal Tumors (GISTs)” (J Med Chem, 2016).
The source made the active and inactive calls. The rule behind the calls is not given here.

Tests used:
[1] = Antiproliferative activity against human HL60 cells assessed as reduction in cell viability after 72 hrs by celltiter-glo/CCK8 assay; assay type: functional; conditions: HL-60, 72 h
Method in brief: (§1)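 Cells were seeded at 1 to 3 × 10⁴ cells/mL with serial compound concentrations and incubated 72 h at 37 °C, 5% CO₂. Viability was read by CellTiter-Glo luminescence or CCK-8 absorbance (450/655 nm). GI50 values are from triplicate testing. GIST-T1 and CHO were grown in DMEM/10% FBS; GIST-882, GIST-48B and MV4-11 in IMDM/10% FBS; other lines in RPMI 1640/10% FBS.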

[2] = AUC(0 to infinity) in Sprague-Dawley rat plasma at 10 mg/kg, po; assay type: ADME, organism-based; design: dose 10 mg/kg, time infinity, route oral
Method in brief: (§2)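 Male Sprague-Dawley rats, 8 weeks old, fasted overnight, dosed iv or orally. Formulation was 5% DMSO/40% PEG400/55% saline at 1 mg/mL. Blood (~0.2 mL) was drawn from the jugular vein into heparin. Sampling: iv at 1 min to 8 h; oral at 5 min to 24 h. Plasma was separated by centrifugation at 2−8 °C and stored at −80 °C.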

K562 = assay: Antiproliferative activity against BCR-ABL dependent human K562 cells assessed as reduction in cell viability after 72 hrs by celltiter-glo/CCK8 assay; assay type: functional; conditions: K562, 72 h; method in brief: as §1
[3] = biological target: T1, Platelet-derived growth factor receptor beta (Homo sapiens, UniProt P09619); assay: Inhibition of N-terminal GST-tagged recombinant human PDGFRbeta (amino acids 557-end) expressed in baculovirus infected insect Sf9 cells using Poly(4:1 Glu, Tyr) peptide as substrate after 1 hr by promega ADP-glo assay
T1 sequence (P09619 whole entry, the tested form may be a part): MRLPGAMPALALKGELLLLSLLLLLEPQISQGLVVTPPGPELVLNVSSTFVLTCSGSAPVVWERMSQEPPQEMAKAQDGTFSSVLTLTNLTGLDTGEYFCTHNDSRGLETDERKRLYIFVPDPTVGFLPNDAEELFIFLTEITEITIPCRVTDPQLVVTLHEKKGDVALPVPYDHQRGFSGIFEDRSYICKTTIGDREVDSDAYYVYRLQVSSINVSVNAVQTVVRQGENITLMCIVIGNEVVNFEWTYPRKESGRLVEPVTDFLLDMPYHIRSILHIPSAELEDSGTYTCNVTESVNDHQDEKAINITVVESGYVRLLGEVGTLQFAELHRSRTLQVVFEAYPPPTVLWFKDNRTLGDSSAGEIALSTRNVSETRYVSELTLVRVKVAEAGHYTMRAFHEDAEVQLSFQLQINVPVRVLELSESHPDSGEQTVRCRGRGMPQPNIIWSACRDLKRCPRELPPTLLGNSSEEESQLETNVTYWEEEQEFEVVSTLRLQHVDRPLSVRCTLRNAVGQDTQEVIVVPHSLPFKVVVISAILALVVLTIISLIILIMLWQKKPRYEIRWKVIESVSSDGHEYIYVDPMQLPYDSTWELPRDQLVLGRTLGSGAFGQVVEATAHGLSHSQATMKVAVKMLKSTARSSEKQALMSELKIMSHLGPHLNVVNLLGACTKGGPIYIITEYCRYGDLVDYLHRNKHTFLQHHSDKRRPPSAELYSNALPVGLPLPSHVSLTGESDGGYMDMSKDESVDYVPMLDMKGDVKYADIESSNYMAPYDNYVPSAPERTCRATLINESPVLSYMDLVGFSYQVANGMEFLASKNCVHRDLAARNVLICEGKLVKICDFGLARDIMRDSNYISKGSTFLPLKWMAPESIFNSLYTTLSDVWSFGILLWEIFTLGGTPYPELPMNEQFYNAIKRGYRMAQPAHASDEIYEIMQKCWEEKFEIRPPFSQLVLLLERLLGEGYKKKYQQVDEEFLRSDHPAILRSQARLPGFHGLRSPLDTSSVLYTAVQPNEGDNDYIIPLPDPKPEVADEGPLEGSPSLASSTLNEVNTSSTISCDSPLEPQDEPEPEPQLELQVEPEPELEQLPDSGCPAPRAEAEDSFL
Method in brief: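 ADP-Glo luminescence assay. PDGFRβ (10 ng/μL, 9 μL) with poly(Glu4,Tyr1) substrate (0.4 μg/μL) and 100 μM ATP, serially diluted inhibitor, 1 h at 37 °C. ADP-Glo reagent was added for 40 min, then detection reagent for 30 min. IC50 was taken from the dose−response fit.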

[4] = biological target: Mast/stem cell growth factor receptor Kit (Homo sapiens) (UniProt P10721); assay: Inhibition of cKIT autophosphorylation at Y703 in human GIST48B cells up to 10 uM after 2 hrs by Western blot analysis; assay type: cell-based
Mast/stem cell growth factor receptor Kit (Homo sapiens), sequence (P10721 whole entry): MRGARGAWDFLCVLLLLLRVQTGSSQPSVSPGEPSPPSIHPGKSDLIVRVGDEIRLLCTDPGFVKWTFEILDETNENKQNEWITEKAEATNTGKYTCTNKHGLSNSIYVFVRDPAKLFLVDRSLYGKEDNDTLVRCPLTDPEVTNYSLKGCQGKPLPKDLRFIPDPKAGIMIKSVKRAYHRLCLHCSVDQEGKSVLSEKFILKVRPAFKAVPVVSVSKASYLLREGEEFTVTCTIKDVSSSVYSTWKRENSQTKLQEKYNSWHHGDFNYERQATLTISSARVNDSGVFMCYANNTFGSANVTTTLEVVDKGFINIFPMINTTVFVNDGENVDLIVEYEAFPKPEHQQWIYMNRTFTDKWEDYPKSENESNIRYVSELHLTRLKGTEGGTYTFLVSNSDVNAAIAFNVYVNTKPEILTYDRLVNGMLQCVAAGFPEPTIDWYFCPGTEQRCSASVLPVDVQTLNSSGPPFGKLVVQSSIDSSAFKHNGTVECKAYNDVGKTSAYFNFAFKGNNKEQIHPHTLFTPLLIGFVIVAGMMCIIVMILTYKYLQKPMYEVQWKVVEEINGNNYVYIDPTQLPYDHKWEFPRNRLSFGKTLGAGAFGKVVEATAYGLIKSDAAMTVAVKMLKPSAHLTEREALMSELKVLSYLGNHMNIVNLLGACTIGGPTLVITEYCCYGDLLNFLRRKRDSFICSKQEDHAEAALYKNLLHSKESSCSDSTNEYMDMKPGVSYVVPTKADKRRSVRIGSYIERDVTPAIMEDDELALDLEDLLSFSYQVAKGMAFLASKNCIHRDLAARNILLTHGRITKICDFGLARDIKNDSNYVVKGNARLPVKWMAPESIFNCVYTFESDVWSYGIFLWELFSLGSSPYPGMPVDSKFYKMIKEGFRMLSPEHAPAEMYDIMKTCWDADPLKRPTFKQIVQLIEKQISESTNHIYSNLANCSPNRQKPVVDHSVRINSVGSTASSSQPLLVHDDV

[5] = Half life in Sprague-Dawley rat plasma at 1 mg/kg, iv; assay type: ADME, organism-based; method in brief: as §2
[6] = biological target: Mast/stem cell growth factor receptor Kit (Homo sapiens) (UniProt P10721); assay: Inhibition of cKIT in human GISTT1 cells assessed as suppression of S6K phosphorylation at T389 up to 10 uM after 2 hrs by Western blot analysis; assay type: cell-based
[7] = biological target: Mast/stem cell growth factor receptor Kit (Homo sapiens) (UniProt P10721); assay: Inhibition of cKIT autophosphorylation at Y719 in human GIST882 cells up to 10 uM after 2 hrs by Western blot analysis; assay type: cell-based
[8] = biological target: T1, Platelet-derived growth factor receptor beta; assay: Inhibition of PDGFRbeta phosphorylation at Y857 in human GIST48B cells up to 10 uM after 2 hrs by Western blot analysis; assay type: cell-based
Method in brief: (§3)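 Cells were washed in cold PBS, lysed in RIPA and immunoblotted for phospho and total proteins, including pPDGFRα Y849/PDGFRβ Y857 and β-actin.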

[9] = biological target: Mast/stem cell growth factor receptor Kit (Homo sapiens) (UniProt P10721); assay: Inhibition in cKIT autophosphorylation at Y703 in human GISTT1 cells up to 10 uM after 2 hrs by Western blot analysis; assay type: cell-based; method in brief: as §3
[10] = biological target: Mast/stem cell growth factor receptor Kit (Homo sapiens) (UniProt P10721); assay: Inhibition of cKIT autophosphorylation at Y719 in human GIST48B cells up to 10 uM after 2 hrs by Western blot analysis; assay type: cell-based
[11] = biological target: Platelet-derived growth factor receptor alpha (Homo sapiens) (UniProt P16234); assay: Inhibition of PDGFRalpha phosphorylation at Y849 in human GIST882 cells up to 10 uM after 2 hrs by Western blot analysis; assay type: cell-based; method in brief: as §3
Platelet-derived growth factor receptor alpha (Homo sapiens), sequence (P16234 whole entry, the tested form may be a part): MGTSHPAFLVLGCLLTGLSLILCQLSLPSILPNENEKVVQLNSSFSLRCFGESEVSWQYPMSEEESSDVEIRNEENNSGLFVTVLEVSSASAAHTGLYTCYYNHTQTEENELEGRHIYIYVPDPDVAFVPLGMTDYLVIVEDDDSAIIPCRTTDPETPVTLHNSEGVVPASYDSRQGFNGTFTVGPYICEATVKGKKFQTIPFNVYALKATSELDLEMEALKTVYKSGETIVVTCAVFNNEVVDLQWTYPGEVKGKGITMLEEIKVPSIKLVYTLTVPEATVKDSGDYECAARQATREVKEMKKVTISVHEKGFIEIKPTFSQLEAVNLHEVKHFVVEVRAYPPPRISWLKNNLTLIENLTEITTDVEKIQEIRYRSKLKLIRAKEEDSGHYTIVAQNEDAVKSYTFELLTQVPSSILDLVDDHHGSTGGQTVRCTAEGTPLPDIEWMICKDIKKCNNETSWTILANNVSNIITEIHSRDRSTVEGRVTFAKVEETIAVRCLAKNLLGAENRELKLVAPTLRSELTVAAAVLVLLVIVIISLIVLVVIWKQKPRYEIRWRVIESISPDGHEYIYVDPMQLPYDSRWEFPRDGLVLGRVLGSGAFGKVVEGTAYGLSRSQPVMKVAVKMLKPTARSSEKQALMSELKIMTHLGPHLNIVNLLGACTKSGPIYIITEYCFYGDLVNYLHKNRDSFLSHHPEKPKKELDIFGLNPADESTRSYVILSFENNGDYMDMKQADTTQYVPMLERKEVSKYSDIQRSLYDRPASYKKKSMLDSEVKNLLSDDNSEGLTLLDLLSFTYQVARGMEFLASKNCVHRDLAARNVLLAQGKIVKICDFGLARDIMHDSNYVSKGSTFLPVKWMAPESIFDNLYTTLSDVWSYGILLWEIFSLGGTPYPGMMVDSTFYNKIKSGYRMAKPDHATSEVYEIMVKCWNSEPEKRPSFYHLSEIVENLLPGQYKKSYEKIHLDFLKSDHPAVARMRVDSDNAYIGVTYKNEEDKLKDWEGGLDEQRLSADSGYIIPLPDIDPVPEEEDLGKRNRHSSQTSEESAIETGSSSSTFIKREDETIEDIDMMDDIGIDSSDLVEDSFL

[12] = biological target: Epithelial discoidin domain-containing receptor 1 (Homo sapiens, UniProt Q08345); assay: Inhibition of GST-tagged human DDR1 expressed in baculovirus after 1 hr by Z-lyte assay
Epithelial discoidin domain-containing receptor 1, sequence (Q08345 whole entry, the tested form may be a part): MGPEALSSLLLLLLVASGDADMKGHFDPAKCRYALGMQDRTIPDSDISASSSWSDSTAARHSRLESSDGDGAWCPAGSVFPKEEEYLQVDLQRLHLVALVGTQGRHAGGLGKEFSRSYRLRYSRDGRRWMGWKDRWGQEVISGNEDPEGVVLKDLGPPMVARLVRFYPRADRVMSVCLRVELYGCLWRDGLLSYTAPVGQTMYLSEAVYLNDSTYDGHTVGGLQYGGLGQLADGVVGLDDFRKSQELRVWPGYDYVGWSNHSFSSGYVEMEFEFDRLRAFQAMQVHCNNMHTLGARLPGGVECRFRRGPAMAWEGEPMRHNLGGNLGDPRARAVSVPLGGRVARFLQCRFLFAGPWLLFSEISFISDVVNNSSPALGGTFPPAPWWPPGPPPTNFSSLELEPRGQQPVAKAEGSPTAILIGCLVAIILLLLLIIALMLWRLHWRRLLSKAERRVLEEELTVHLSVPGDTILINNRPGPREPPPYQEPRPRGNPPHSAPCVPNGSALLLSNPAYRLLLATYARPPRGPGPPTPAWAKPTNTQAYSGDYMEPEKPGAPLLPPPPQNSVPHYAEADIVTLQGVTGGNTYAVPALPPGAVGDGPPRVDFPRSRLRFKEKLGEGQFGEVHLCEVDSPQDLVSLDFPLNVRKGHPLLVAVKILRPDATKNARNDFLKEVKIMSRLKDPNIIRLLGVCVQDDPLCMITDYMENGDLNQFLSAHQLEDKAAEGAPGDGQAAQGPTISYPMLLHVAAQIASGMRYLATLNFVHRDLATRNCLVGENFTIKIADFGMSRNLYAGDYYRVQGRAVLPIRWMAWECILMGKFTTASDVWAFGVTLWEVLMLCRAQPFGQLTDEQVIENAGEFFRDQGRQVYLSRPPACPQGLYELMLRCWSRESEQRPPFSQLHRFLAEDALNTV

AUC(0-inf) [2]: 780 ng·h/mL | GI50 (K562): > 10000 nM | IC50 [3]: 120 nM | inhibition [4]: Active | half-life [5]: 27.1 min | inhibition [6]: Active | inhibition [7]: Active | inhibition [8]: Active | inhibition [9]: Active | inhibition [10]: Active | inhibition [11]: Active | IC50 [12]: 126 nM
SMILES: Cc1ccc(NC(=O)c2cccc(C(F)(F)F)c2)cc1OC1CCN(C(=O)c2ccncc2)CC1
GI50 [1]: > 10000 nM
